From ChEMBL document CHEMBL3124926, “Identification of highly efficacious glucocorticoid receptor agonists with a potential for reduced clinical bone side effects” (J Med Chem, 2014) come the findings set out here.

Structures are written as SMILES.

Series [1] deals with Mus musculus. The series is described as follows: Toxicity in collagen-induced B10.RIII mouse arthritis model assessed as change in femur cortical thickness at 100 mg/kg, po qd for 35 days relative to 30% cremophor-treated control. The note with it: in vivo, 840 h. It is filed as organism-based. On the set-up: dose 100 mg/kg, route oral. Summed up: (§1)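 Female B10.RIII mice were immunized with porcine type II collagen in complete Freund's adjuvant, enrolled at arthritis onset (10/group), and dosed orally once daily for five weeks in 30% cremophor vehicle. Four paws were scored 1–4 (max 16), as AUC. Serum biomarkers were taken at day 35. Femur cortical thickness was measured by microCT in non-immunized, age-matched mice dosed identically.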

The nature of series [2]: Volume of distribution at steady state in rat at 2 mg/kg, iv and 30 mg/kg, po. The following applies: in vivo, read-out: Vdss. In kind it is ADME, organism-based. The gist of the method:
(§2)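 Rat PK: 2 mg/kg iv in 80/20 PEG/water and 30 mg/kg po in 80/18/2 PEG/water/Tween.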

For series [3], the system named is Mus musculus. The series is described as follows: Toxicity in collagen-induced B10.RIII mouse arthritis model assessed as change in insulin level at 100 mg/kg, po qd for 35 days relative to 30% cremophor-treated control. It is filed as organism-based. On the set-up: dose 100 mg/kg, route oral. The note with it: in vivo, 840 h. The gist of the method:
as §1

Series [4] concerns Mus musculus. The series is described as follows: Toxicity in collagen-induced B10.RIII mouse arthritis model assessed as change in AUC at 100 mg/kg, po qd for 35 days relative to 30% cremophor-treated control. In kind it is organism-based. The arrangement: dose 100 mg/kg, route oral. The note with it: in vivo, 840 h. The gist of the method: as §1
For series [5], the system named is Mus musculus. Description: Toxicity in collagen-induced B10.RIII mouse arthritis model assessed as change in free fatty acid level at 100 mg/kg, po qd for 35 days relative to 30% cremophor-treated control. On the set-up: dose 100 mg/kg, route oral. The note with it: in vivo, 840 h. It is filed as organism-based. Summed up: as §1
Series [6] relates to Rattus norvegicus. The series is described as follows: Clearance in rat at 2 mg/kg, iv and 30 mg/kg, po. It is filed as ADME, organism-based. The note with it: in vivo. The gist of the method: as §2
The nature of series [7]: Half life in rat at 2 mg/kg, iv and 30 mg/kg, po. In kind it is ADME, organism-based. The note with it: in vivo. The gist of the method: as §2
The test system of series [8] is Mus musculus. Description: Toxicity in collagen-induced B10.RIII mouse arthritis model assessed as change in body fat at 100 mg/kg, po qd for 35 days relative to 30% cremophor-treated control. In kind it is organism-based. The arrangement: dose 100 mg/kg, route oral. The following applies: in vivo, 840 h. Summed up: as §1
Series [9] has as its system Mus musculus. The series is described as follows: Toxicity in collagen-induced B10.RIII mouse arthritis model assessed as change in triglyceride level at 100 mg/kg, po qd for 35 days relative to 1% methylcellulose-treated control. In kind it is organism-based. On the set-up: dose 100 mg/kg, route oral. The following applies: in vivo, 840 h. The gist of the method: (§3)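 Female B10.RIII mice were immunized at 12–15 weeks with porcine type II collagen emulsified in complete Freund's adjuvant (100 μg intradermal, tail base). Animals were enrolled at first arthritis signs, 10 per group, and dosed orally once daily for five weeks in 1% methylcellulose. Paws were scored 1–4 each (max 16), with AUC taken. Serum was collected at day 35. Femur cortical thickness was measured by microCT in non-immunized, age-matched mice given the same dosing.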

Series [10] has as its system Mus musculus. The series is described as follows: Toxicity in collagen-induced B10.RIII mouse arthritis model assessed as change in AUC at 100 mg/kg, po qd for 35 days relative to 1% methylcellulose-treated control. It is filed as organism-based. On the set-up: dose 100 mg/kg, route oral. The following applies: in vivo, 840 h. The gist of the method: as §3
The test system of series [11] is Mus musculus. Description: Toxicity in collagen-induced B10.RIII mouse arthritis model assessed as change in free fatty acid level at 100 mg/kg, po qd for 35 days relative to 1% methylcellulose-treated control. In kind it is organism-based. On the set-up: dose 100 mg/kg, route oral. The following applies: in vivo, 840 h. Summed up:
as §3

Series [12] relates to Rattus norvegicus. The series is described as follows: Clearance in rat at 5 mg/kg, iv and 30 mg/kg, po. It is filed as ADME, organism-based. The note with it: in vivo. Summed up:
(§4)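 Rat PK: 5 mg/kg iv in 80/20 PEG/water and 30 mg/kg po in 80/18/2 PEG/water/Tween.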

Series [13] is described as follows: Volume of distribution at steady state in rat at 5 mg/kg, iv and 30 mg/kg, po. It is filed as ADME, organism-based. The note with it: in vivo, read-out: Vdss. Summed up:
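Rat pharmacokinetics: single intravenous dose of 5 mg/kg in 80/20 PEG/water, plus a separate oral dose of 30 mg/kg in 80/18/2 PEG/water/Tween. Steady-state volume of distribution is from the iv arm; clearance, half-life and oral bioavailability come from the same study.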

Series [14] in a line: Half life in rat at 5 mg/kg, iv and 30 mg/kg, po. In kind it is ADME, organism-based. The following applies: in vivo. Summed up:
as §4

In series [15] the test system is Mus musculus. The series is described as follows: Toxicity in collagen-induced B10.RIII mouse arthritis model assessed as change in insulin level at 100 mg/kg, po qd for 35 days relative to 1% methylcellulose-treated control. It is filed as organism-based. The arrangement: dose 100 mg/kg, route oral. The following applies: in vivo, 840 h. Summed up:
as §3

For series [16], the system named is Mus musculus. The series is described as follows: Toxicity in nonimmunized, nondiseased mouse assessed as change in femur cortical thickness at 100 mg/kg, po qd for 35 days relative to 1% methylcellulose-treated control. The following applies: in vivo, 840 h.

The term half-life denotes the time in which the quantity being followed falls by half. A high value points to slow decline. Turning to `Cc1ccc(F)cc1C(C)(C)C[C@@](O)(Cc1cc2nnccc2[nH]1)C(F)(F)F`, the Activity in series [1] is on record as -8%; in series [3], -36%; in series [4], -53%; in series [5], -2%; in [8], 8%. In series [2], the Vd was 3.7 L/kg. The CL in series [6] is reported as greater than 100%. In series [7], this compound showed a half-life of 30 min.

For the compound `Cc1ccc(F)cc1C(C)(C)C[C@@](O)(Cc1cc2ncncc2[nH]1)C(F)(F)F`, the Activity is recorded as -14% in series [9]; -57% in [10]; 14% in [11]; 17% in [15]; -6% in [16]. In series [12], this compound yielded a CL of 61%. Further, the Vd in series [13] was found to be 2.1 L/kg. In addition, the half-life in [14] is 36 min.
